In ChEMBL document CHEMBL1123413, “Synthesis and biological evaluation of 1-(1,2-benzisothiazol-3-yl)- and (1,2-benzisoxazol-3-yl)piperazine derivatives as potential antipsychotic agents” (J Med Chem, 1986):

What was measured:
[1] = species: Rattus norvegicus; assay: Compound was tested for inhibition of ethanol potentiation in rat.; format: functional
Method in brief: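 Nonfasted male rats received test drug or vehicle (distilled H2O or 0.5% methocel). EtOH (10 mL of 20% solution/kg, ip) followed at 15, 30, 60 or 120 min post-drug; the vehicle group got it at 15 min. Rats were watched about 10–15 min for loss of righting reflex lasting 1 min. Dose response at peak time used 10/dose; ED50 by Berkson.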

[2] = Binding affinity against histamine receptor was measured using radioligand ([3H]-pyrilamine) binding assay
[3] = Lethal dose after administration in mouse; format: toxicity, organism-based; details: in vivo, read-out: ALD50
[4] = target: T1, Adrenergic receptor alpha-1 (Rattus norvegicus, UniProt P15823+P23944+P43140)
T1 sequence (P15823 whole entry): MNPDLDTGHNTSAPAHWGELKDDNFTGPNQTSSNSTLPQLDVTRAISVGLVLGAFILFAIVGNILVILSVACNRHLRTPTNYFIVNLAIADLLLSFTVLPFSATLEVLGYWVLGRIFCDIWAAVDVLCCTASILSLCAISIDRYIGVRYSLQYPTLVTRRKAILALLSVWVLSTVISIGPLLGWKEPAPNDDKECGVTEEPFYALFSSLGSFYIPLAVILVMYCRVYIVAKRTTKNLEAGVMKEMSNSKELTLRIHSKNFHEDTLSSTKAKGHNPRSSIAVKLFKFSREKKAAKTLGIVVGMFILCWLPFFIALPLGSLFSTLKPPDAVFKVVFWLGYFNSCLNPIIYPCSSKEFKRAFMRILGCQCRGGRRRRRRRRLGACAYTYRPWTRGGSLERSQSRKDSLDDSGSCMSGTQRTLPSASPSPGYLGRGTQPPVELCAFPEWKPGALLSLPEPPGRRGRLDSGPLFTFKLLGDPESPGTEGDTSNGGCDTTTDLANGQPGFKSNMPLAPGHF
T1 sequence (P23944 whole entry): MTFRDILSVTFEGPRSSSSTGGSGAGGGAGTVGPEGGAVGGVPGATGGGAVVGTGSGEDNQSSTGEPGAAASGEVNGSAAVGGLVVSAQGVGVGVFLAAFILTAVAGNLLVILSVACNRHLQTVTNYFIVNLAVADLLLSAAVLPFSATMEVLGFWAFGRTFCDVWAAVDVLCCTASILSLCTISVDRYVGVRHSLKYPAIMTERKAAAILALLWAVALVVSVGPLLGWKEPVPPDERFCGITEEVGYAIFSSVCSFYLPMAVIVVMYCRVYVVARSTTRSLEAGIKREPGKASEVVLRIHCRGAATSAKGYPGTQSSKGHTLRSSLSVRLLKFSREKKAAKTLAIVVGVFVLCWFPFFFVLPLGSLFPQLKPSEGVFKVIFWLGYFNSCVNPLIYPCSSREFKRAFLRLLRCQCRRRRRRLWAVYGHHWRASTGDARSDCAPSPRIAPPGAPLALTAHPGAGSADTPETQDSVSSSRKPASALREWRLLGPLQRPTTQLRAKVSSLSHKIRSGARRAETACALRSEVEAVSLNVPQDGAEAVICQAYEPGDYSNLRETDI
T1 sequence (P43140 whole entry): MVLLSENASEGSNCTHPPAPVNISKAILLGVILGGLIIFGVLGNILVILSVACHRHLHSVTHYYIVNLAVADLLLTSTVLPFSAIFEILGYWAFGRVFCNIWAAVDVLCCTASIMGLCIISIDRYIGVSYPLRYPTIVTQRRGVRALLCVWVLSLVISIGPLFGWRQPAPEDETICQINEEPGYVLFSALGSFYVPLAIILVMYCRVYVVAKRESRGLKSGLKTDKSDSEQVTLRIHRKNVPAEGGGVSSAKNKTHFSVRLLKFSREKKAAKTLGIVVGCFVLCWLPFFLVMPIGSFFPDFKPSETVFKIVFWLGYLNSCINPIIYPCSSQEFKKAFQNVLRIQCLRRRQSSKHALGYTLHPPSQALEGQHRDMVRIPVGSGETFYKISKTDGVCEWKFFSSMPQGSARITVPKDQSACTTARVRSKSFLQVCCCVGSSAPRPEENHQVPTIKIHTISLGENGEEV

[5] = species: Mus musculus; assay: Compound was tested for inhibition of norepinephrine lethality in mouse; format: functional
Method in brief: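 Groups of 10 nonfasted male mice dosed orally with test compound (initial 100 mg/kg) or vehicle (distilled H2O or 0.5% methocel). Active compounds retested at lower doses, 10 mice/dose, for dose response. ED50 by Berkson's method.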

[6] = species: Rattus norvegicus; assay: Compound was tested for inhibition of hexobarbatial potentiation in rat.; format: functional
Method in brief: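 Hexobarbital sodium (40 mg/kg, ip) was given to nonfasted male rats 15, 30, 60 or 120 min after test drug, or 15 min after vehicle (distilled H2O or 0.5% methocel). Loss of righting reflex of 1-min duration was scored over about 10–15 min. Dose response at peak-effect time used 10 rats/dose; ED50 and fiducial limits by Berkson.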

[7] = Binding affinity against Muscarinic acetylcholine receptor was measured using radioligand ([3H]QNB) binding assay
[8] = target: Dopamine receptor; assay: Compound was tested for its effect on dopamine saturation analysis; format: protein assay

In the case of Cl.O=C1CC2(CCCC2)CC(=O)N1CCCCN1CCN(c2nsc3ccccc23)CC1 [TIOSPIRONE HYDROCHLORIDE], the ED50 [1] is reported as 9.3 mg/kg, the IC50 [2] is reported as 142 nM and the LD50 [3] is reported as 1850 mg/kg. The IC50 [4] was 47 nM, the ED50 [5] was 12.5 mg/kg and the ED50 [6] was 6.7 mg/kg. The IC50 [7] was over 1000 nM and the Kd [8] was 0.3337 nM.
